Results from ChEMBL document CHEMBL3421547, “Novel myricetin derivatives: Design, synthesis and anticancer activity” (Eur J Med Chem, 2015).
Activity calls are given as the source filed them. The rule behind the calls is not given here.

Key:
SGC-7901 = test: Cytotoxicity against human SGC7901 cells after 48 hrs by MTT assay; details: SGC-7901, 48 h
MGC-803 = test: Cytotoxicity against human MGC803 cells after 48 hrs by MTT assay; details: MGC-803, 48 h
MDA-MB-231 [1] = test: Cytotoxicity against human MDA-MB-231 cells after 48 hrs by MTT assay; details: MDA-MB-231, 48 h
Bcap37 = test: Cytotoxicity against human Bcap37 cells after 48 hrs by MTT assay; details: Bcap37, 48 h
[2] = target: Telomerase reverse transcriptase (Homo sapiens, UniProt O14746); test: Inhibition of telomerase in human MDA-MB-231 cells after 24 hrs by TRAP-PCR-ELISA; format: cell-based
Chain of Telomerase reverse transcriptase (O14746 whole entry): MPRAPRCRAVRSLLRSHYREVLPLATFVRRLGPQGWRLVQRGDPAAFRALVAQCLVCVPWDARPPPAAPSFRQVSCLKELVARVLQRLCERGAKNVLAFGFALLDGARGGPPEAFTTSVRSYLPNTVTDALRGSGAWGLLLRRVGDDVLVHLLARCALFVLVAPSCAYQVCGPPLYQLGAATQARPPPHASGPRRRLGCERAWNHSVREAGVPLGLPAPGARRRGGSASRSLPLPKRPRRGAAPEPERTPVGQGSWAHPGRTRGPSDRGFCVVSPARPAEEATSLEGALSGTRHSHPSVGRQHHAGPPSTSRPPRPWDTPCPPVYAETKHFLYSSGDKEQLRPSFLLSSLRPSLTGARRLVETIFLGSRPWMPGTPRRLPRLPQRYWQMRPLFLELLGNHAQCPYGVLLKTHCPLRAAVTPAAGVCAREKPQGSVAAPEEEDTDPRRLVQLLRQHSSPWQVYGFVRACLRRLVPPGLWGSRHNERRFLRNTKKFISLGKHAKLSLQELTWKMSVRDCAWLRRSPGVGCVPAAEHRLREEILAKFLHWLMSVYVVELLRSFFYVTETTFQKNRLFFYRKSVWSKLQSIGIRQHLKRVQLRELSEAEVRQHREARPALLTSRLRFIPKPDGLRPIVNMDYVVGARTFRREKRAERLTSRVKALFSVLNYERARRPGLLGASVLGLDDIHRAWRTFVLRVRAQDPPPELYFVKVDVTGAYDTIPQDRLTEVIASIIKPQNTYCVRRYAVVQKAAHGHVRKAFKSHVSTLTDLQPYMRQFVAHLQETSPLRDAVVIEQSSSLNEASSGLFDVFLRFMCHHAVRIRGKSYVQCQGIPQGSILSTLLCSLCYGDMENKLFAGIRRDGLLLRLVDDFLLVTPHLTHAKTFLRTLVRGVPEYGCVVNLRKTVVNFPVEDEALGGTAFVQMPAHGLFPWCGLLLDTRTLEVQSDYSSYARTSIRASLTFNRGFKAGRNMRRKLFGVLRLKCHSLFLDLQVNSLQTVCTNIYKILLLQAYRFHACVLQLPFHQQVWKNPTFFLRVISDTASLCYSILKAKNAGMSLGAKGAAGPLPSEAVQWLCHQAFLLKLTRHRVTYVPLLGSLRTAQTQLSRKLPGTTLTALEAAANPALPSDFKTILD
Summary of the method: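 MDA-MB-231 cells grown in DMEM with 10% FBS plus penicillin/streptomycin, 5 × 10^4 seeded in T25 flasks and allowed to adhere. Treated 24 h at 60, 20, 6.67, 2.22, 0.74, 0.25 and 0.082, with staurosporine included. Lysed in RIPA 30 min on ice, supernatant taken after 12,000 g spin at 4 °C. Telomerase read by TRAP-PCR-ELISA kit at 490 nm; mean ± SD.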

MDA-MB-231 [3] = test: Antiproliferative activity against human MDA-MB-231 cells assessed as breaking and crack at 1 to 10 uM after 24 to 72 hrs by inverted microscopic analysis; format: functional, cell-based
Summary of the method: (§1)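 MDA-MB-231 seeded at 3 × 10^4 cells/mL in DMEM with 10% FBS and grown 24 h at 37 °C, 5% CO2. Compounds in DMSO added (final DMSO ≤0.1%) at 1 and 10 concentrations for 24, 48 and 72 h. Morphology observed by inverted microscope and photographed in randomly chosen fields.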

MDA-MB-231 [4] = test: Antiproliferative activity against human MDA-MB-231 cells assessed as cell distortion at 1 to 10 uM after 24 to 72 hrs by inverted microscopic analysis; format: functional, cell-based
Summary of the method: as §1

MDA-MB-231 [5] = test: Cell cycle arrest in human MDA-MB-231 cells assessed as accumulation at S phase at 1 uM after 48 hrs by flow cytometry (reference value: 34.6 +/- 0.31%); format: functional
MDA-MB-231 [6] = test: Down regulation of p65 protein expression in human MDA-MB-231 cells at 1 uM after 48 hrs by Western blotting analysis; format: functional, cell-based
MDA-MB-231 [7] = test: Cell cycle arrest in human MDA-MB-231 cells assessed as accumulation at G0/G1 phase at 1 uM after 48 hrs by flow cytometry (reference value: 40.5 +/- 0.38%); format: functional
MDA-MB-231 [8] = test: Cell cycle arrest in human MDA-MB-231 cells assessed as accumulation at G2 phase at 1 uM after 48 hrs by flow cytometry (reference value: 34.6 +/- 0.31%); format: functional
MDA-MB-231 [9] = test: Down regulation of TERT protein expression in human MDA-MB-231 cells at 1 uM after 48 hrs by Western blotting analysis; format: functional, cell-based
Summary of the method: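 MDA-MB-231 cells treated 48 h, with AZT (3.0 mmol/L) as reference. Cells lysed in RIPA and protein measured by BCA; 30 or 50 total protein run on SDS-PAGE and blotted to PVDF. Primary antibodies applied 1 h in TBS/Tween-20 with 3% Marvel (anti-TERT 1:500, β-actin loading control). HRP secondaries, ECL detection.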

Row | IC50 [2] | SMILES | IC50 (SGC-7901) | IC50 (MGC-803) | IC50 (MDA-MB-231 [1]) | IC50 (Bcap37) | also measured
1 |  | COc1cc(OC)c2c(=O)c(OCC(=O)N/N=C/c3ccc[nH]3)c(-c3cc(OC)c(OC)c(OC)c3)oc2c1 | 8.73 µM | 5.61 µM | 3.75 µM | 7 µM | 
2 | 28.9 µM | COc1cc(OC)c2c(=O)c(OCCCN3CCCC3)c(-c3cc(OC)c(OC)c(OC)c3)oc2c1 |  | 32.1 µM |  |  | 
3 |  | COc1cc(OC)c2c(=O)c(OCCCN3CCOCC3)c(-c3cc(OC)c(OC)c(OC)c3)oc2c1 | 11.2 µM | 21 µM | 2.9 µM | 4.68 µM | 
4 |  | COc1cc(OC)c2c(=O)c(OCC(=O)N/N=C/c3ccc(C)cc3)c(-c3cc(OC)c(OC)c(OC)c3)oc2c1 | 10.1 µM | 3.51 µM | 4.57 µM | 5.17 µM | 
5 |  | COc1cccc2c1C(=O)c1c(O)c3c(c(O)c1C2=O)C[C@@](O)(C(=O)CO)C[C@@H]3O[C@H]1C[C@H](N)[C@H](O)[C@H](C)O1 [DOXORUBICIN] | 3.5 µM | 3.22 µM | 2.01 µM | 2.87 µM | Activity (MDA-MB-231 [3]): Active
6 | 3.07 µM | COc1cc(OC)c2c(=O)c(OCCCN3CCCCC3)c(-c3cc(OC)c(OC)c(OC)c3)oc2c1 | 16.5 µM | 10 µM | 2.16 µM | 2.96 µM | 
7 | 19.7 µM | COc1cc(OC)c2c(=O)c(OCCCN3CCN(C)CC3)c(-c3cc(OC)c(OC)c(OC)c3)oc2c1 |  |  | 30.1 µM | 38 µM | 
8 | 2 µM | COc1cc(OC)c2c(=O)c(OCCCCN3CCCCC3)c(-c3cc(OC)c(OC)c(OC)c3)oc2c1 | 6.08 µM | 26.8 µM | 3.03 µM | 2.62 µM | 
9 |  | COc1cc(OC)c2c(=O)c(OCC(=O)N/N=C/c3sccc3C)c(-c3cc(OC)c(OC)c(OC)c3)oc2c1 | 10.2 µM | 7.74 µM | 4.47 µM | 8.35 µM | 
10 | 35.7 µM | CCN(CC)CCCOc1c(-c2cc(OC)c(OC)c(OC)c2)oc2cc(OC)cc(OC)c2c1=O | 56.9 µM | 40.2 µM |  | 43 µM | 
11 | 40.3 µM | CCN(CC)CCCCOc1c(-c2cc(OC)c(OC)c(OC)c2)oc2cc(OC)cc(OC)c2c1=O |  |  | 13 µM |  | 
12 | 0.17 µM | C/C(=C\C(=O)Nc1ccccc1C(=O)O)c1ccc2ccccc2c1 |  |  |  |  | 
13 |  | COc1cc(OC)c2c(=O)c(OCCCCN3CCCC3)c(-c3cc(OC)c(OC)c(OC)c3)oc2c1 | 26.8 µM | 18.6 µM | 10.4 µM | 18 µM | 
14 |  | COc1cc(OC)c2c(=O)c(OCC(=O)N/N=C/c3ccccn3)c(-c3cc(OC)c(OC)c(OC)c3)oc2c1 | 16.2 µM | 15.3 µM | 9.89 µM | 18.8 µM | 
15 | 0.91 µM | COc1cc(OC)c2c(=O)c(OCC(=O)N/N=C/c3ccco3)c(-c3cc(OC)c(OC)c(OC)c3)oc2c1 | 5.72 µM | 6.05 µM | 1.86 µM | 3.11 µM | Activity (MDA-MB-231 [4]): Active; Activity (MDA-MB-231 [5]): 28.4%; Activity (MDA-MB-231 [6]): Active; Activity (MDA-MB-231 [7]): 44.3%; Activity (MDA-MB-231 [8]): 27.4%; Activity (MDA-MB-231 [9]): Active
16 | 1.82 µM | COc1cc(OC)c2c(=O)c(OCC(=O)N/N=C/c3ccccc3F)c(-c3cc(OC)c(OC)c(OC)c3)oc2c1 | 7.72 µM | 2.78 µM | 3.4 µM | 4.09 µM | 
17 |  | COc1cc(OC)c2c(=O)c(OCCCCN3CCOCC3)c(-c3cc(OC)c(OC)c(OC)c3)oc2c1 | 12.5 µM | 20.6 µM | 4.17 µM | 5.24 µM | 
18 |  | COc1cc(OC)c2c(=O)c(OCCCCN3CCN(C)CC3)c(-c3cc(OC)c(OC)c(OC)c3)oc2c1 | 6.95 µM | 12.2 µM | 3.87 µM | 4.17 µM | 

Row | SMILES | IC50 [2] | IC50 (SGC-7901) | IC50 (MGC-803) | IC50 (MDA-MB-231 [1]) | IC50 (Bcap37) | also measured
19 | CC[n+]1c(-c2ccccc2)c2cc(N)ccc2c2ccc(N)cc21 [HOMIDIUM BROMIDE] | 2.33 µM |  |  |  |  | 
